Screens (PubChem)
proCasp7 act: counter-screen for procaspase-3 activators: activators of human procaspase-7 | activation, % at 8.5 µM | 330,000 tested, 0.093% active | P55210 | recombinant procaspase-7, Ac-DEVD-pNA absorbance 405 nm; D23A/D198A/D206A triple mutant, cannot self-cleave; scale: DMSO 0, 5 µM enzyme 100;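 active = percent activation above the screen-wide mean plus 3 SD, cut at about 25% in these data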
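Assay system: Uncleavable procaspase-7 mutant enzyme | Input: 2 µM procaspase-7 mutant as dispensed | Timing: 1 h compound preincubation, 2 h substrate cleavage, 25 °C | Repeats: One well per compound | Control set: DMSO wells as 0%, DMSO with 5 µM added PC-7 as 100% | Technique: Epi-absorbance of released pNA at 405 nm, two timepoints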
GSK3beta inhib: blocks human GSK3beta kinase activity. 300,000 tested, 0.038% active. P49841. GST-GSK3beta kinase, ADP-Glo luminescence, 60 min; hits give low values. activity score (negative = inhibition), % at 10 µM;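 active = more than half of replicate wells score below -50%, meaning over 50% inhibition versus plate controls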;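 note: 0% = median DMSO wells and -100% = median GW8510 positive control wells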
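test system = GST-tagged human GSK3beta kinase, cell-free | reagent = 25 µM ATP with peptide substrate | dosing = one dose of 10 µM per compound | schedule = 60 min reaction, RT | detection = luminescent ADP-Glo measurement of ADP formed | control set = DMSO neutral wells and GW8510 at 20 µM as positive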
STK33 kinase inh: inhibitors of human STK33 kinase; AID 2661; 320,000 tested, 0.073% active; purified STK33, MBP phosphorylation, ADP-Glo luminescence; Q9BYT3; inhibition, % at 10 µM;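 active = inhibition at or above 25%, using the most active replicate where run in duplicate; inactive = inhibition below 25%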
GSK3A inh: blocks human GSK-3 alpha kinase; AID 2650; P49840; 320,000 tested, 0.1% active; inhibition, % at 10 µM; ADP-Glo luminescence, 60 min;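 active = more than half of replicates show inhibition above 20%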;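 note: GST-tagged GSK-3 alpha with peptide substrate and 25 µM ATP; 0% = DMSO neutral wells and 100% = GW8510 positive control wells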
Target sequence (P49840 whole entry, looked up): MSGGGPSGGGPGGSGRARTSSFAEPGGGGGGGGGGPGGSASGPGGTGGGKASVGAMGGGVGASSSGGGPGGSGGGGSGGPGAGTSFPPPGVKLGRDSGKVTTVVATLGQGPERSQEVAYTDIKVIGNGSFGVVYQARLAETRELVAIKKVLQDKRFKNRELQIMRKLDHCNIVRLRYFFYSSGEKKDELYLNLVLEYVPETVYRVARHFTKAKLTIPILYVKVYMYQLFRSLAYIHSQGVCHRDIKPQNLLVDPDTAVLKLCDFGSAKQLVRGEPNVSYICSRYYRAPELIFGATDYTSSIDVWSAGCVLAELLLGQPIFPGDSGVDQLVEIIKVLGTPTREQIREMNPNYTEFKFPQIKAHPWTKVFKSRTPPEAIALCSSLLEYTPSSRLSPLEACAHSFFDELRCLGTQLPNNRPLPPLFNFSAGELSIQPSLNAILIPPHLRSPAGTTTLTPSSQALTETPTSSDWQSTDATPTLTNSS
A1 inh: inhibitors of the anti-apoptotic protein A1, read as caspase activation; MEF A1-2A-BIM cells, Caspase-Glo 3/7 luminescence, 3 h; percent of clofoctol response, vehicle zero; caspase activation, % (test concentration not listed); 330,000 tested, 0.066% active;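 active = over half of replicate activation scores above 10%, or exactly half above 10 with the replicate mean above 10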
procasp3 activ: procaspase-3 (human) activation; recombinant procaspase-3 D3A, Ac-DEVD-pNA absorbance 405 nm; activation, % at 8.5 µM; 330,000 tested, 0.11% active; P42574; AID 463141;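 active = activation above the mean of all tested compounds plus 3 SD, cut at about 21% in these data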;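 note: 0% = DMSO alone and 100% = DMSO wells spiked with extra 5 µM PC-3 D3A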
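System: Procaspase-3 D3A mutant. Medium: Zinc-free 300 mM NaCl, 50 mM HEPES, 0.01% Triton X-100. Schedule: 1 h preincubation plus 2 h reaction at 25 °C. Measured by: 405 nm absorbance of p-nitroaniline, reads at 0 and 120 min. Read-out: percent activation relative to control range.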
Starred values were filed as active, the others as inactive; x = no result given. A selection: hits, their analogues and other compounds. The true share with any hit is near 0.38%.

SMILES	proCasp7 act	GSK3beta inhib	STK33 kinase inh	GSK3A inh	A1 inh	procasp3 activ
Cc1c(C(=O)N/N=C/c2ccc(O)c(Br)c2)sc(N)c1C#N	-17.6	x	7.9	23.0	-0.5	-9.5
CC1CCc2c(sc3nn[nH]c(=O)c23)C1 (centres undefined)	0.2	-28.0	2.7	52.2*	-0.3	0.8
Oc1ccccc1-c1nc(NCCN2CCOCC2)c2ccccc2n1	-2.2	-1.9	59.6*	1.2	0.2	11.6
O=S(=O)(O)c1cccc(N=Nc2c(O)ccc3ccccc23)c1	-21.4	-1.1	60.4*	46.1	-7.4	-8.6
CN(C)C=NC(=O)/C(C#N)=C1\CCc2ccccc2N1	10.2	-33.6	9.6	51.5*	0.1	-4.4
COc1nc(N)c(S(=O)(=O)c2ccc(C)cc2)cc1C#N	4.5	0.9	-0.4	-1.8	-0.1	11.1
NS(=O)(=O)c1ccc(NC(=O)CSc2cn[nH]n2)cc1	4.6	-0.4	0.9	-1.3	1.3	4.4
CCN(CC)C(=O)CSc1nnc(SC(C)C(=O)NC2CC2)s1 (centres undefined)	1.1	x	-1.0	-1.6	-0.3	3.2
COc1ccc(NC(=O)C(=O)N/N=C\c2ccc(CNC(=O)C(=O)Nc3ccc(C)c(C)c3)o2)c(OC)c1	1.5	1.1	2.4	2.3	23.6*	-2.7
COc1ccc(S(=O)(=O)N(C)C)cc1NC(=O)COC(=O)c1nn(C)c(=O)c2ccccc12	0.3	1.5	0.1	-1.2	-0.3	2.1
CC1(C)Cc2nc3sc4c(SCC(=O)O)ncnc4c3cc2CO1	5.1	-23.1	1.3	76.4*	-0.5	2.7
COCC1=C(C(=O)OC)C(c2ccco2)n2ncnc2N1 (centres undefined)	5.5	1.4	0.8	3.0	-0.3	3.4
C#CCOCCOCCOCCNc1nc(N2CCN(C(=O)CCCCCCCCCCNC(=O)[C@H]([C@@H](C)CC)n3cc(CCCCN=C(N)N)nn3)CC2)nc(N2CCN(C(=O)CCCCCCCCCCNC(=O)[C@H](CCCN=C(N)N)n3cc(C[C@@H](C)CC)nn3)CC2)n1	-7.5	x	30.9*	-13.9	-0.5	-0.7
COc1cc(C2CC(c3ccccc3)=NN2c2ccccc2)ccc1OCC(=O)O (centres undefined)	0.3	5.8	-2.2	-4.7	0.6	3.4
Nc1nc(NCCCN2CCOCC2)nc(Nc2cccc(Cl)c2)c1[N+](=O)[O-]	6.8	-76.7*	2.5	77.9*	-0.6	-8.8
NCc1cccc(CNc2ccc([N+](=O)[O-])cc2C(N)=O)c1	10.3	x	1.1	84.5*	0.9	-16.1
C=CC(=O)Nc1ccc(Nc2nc(NC3CCC(N(C)C)CC3)nc3c2ncn3C(C)C)cc1 (centres undefined)	6.8	x	80.6*	14.6	0.5	-2.8
Cc1cc(O)c(S(=O)(=O)c2ccccc2)c(C)c1NS(=O)(=O)c1ccccc1	-11.2	0.9	0.6	1.8	0.0	-10.9
O=c1cc(-c2ccccc2Cl)oc2c([N+](=O)[O-])c(O)cc(O)c12	-2.3	-53.0*	1.9	39.3	-0.9	-1.6
Nc1nc(NCCc2ccccc2)nc(NCCO)c1[N+](=O)[O-]	-1.4	-0.7	4.6	93.3*	-0.5	4.3
CCc1ccc(OCCOCC(O)CNC(C)CC)cc1 (centres undefined)	4.4	-1.2	-0.2	-1.8	0.6	3.0
O=C(Nc1cccc(-c2cn3cccnc3n2)c1)c1ccc(Br)o1	-7.3	3.9	32.0*	0.2	-0.4	10.6
Cc1ccc(NC(=O)CC2OC(=O)c3ccccc32)cc1S(=O)(=O)N1CCOCC1 (centres undefined)	-4.7	x	-2.5	0.6	0.5	-8.7
O=C(O)c1nn(CCOc2ccc(Br)cc2)c(=O)c2ccccc12	0.1	x	0.0	-0.3	-0.5	14.1
Cc1ccc(NC(=O)Cn2nnc(C(=O)NCc3cccs3)c2N)cc1F	-5.0	1.8	-0.3	-1.7	1.1	6.5
SMILES	proCasp7 act	GSK3beta inhib	STK33 kinase inh	GSK3A inh	A1 inh	procasp3 activ
COC(=O)C1=CC(C(=O)c2cccs2)=NN(c2ccc(OC)cc2)C1C(=O)OC (centres undefined)	1.2	-1.8	-1.9	-1.7	0.8	-9.3
CCc1ncc(/C=C2\C(=O)Nc3ccccc32)[nH]1	-2.4	-3.5	48.5*	9.4	-2.2	-4.6
CCS(=O)(=O)c1ncc(Cl)c(C(=O)Nc2ccc(S(=O)(=O)N3CCC(C)CC3)cc2)n1	3.0	-6.4	2.7	x	41.7*	-4.1
COc1ccc(N(CC(=O)NC2CCCCC2)C(=O)CCCC(=O)Nc2ccccn2)cc1	6.7	-1.2	-0.5	-0.5	-0.3	1.9
CC(=O)Oc1ccc2c(c1)O/C(=C\c1ccncc1)C2=O	8.8	-10.6	13.2	15.9	1.3	-15.4
Cc1ccc(-n2nnnc2CSc2nnc(-c3ccc(O)cc3)o2)cc1	15.6	-0.5	10.8	66.7*	0.4	-4.1
Cc1ccc(NC(=O)COC(=O)c2cc(Cl)ccc2Cl)c(Br)c1	5.2	-0.1	25.5*	9.5	-0.1	-1.4
O=C(Nc1ccccc1-c1ccccc1)c1ccc(Br)o1	-1.8	0.9	36.4*	0.9	0.6	0.6
N#Cc1c(Cl)nc(-c2ccncc2)nc1-c1ccccc1	-12.3	-61.6*	10.2	74.8*	-0.4	-1.0
Cc1ccc(NC(=O)C2COc3ccccc3O2)cc1S(=O)(=O)N1CCCCC1 (centres undefined)	4.0	x	-1.5	-3.2	0.9	-2.6
COc1cc(/C=C/C(=O)CC(=O)/C=C/c2ccc(O)c(OC)c2)ccc1O	-4.5	-1.8	63.9*	-0.7	0.2	-17.8
COc1cc(/C=C2\Oc3cc(O)ccc3C2=O)ccc1O	-20.1	-32.3	-2.6	63.2*	-0.3	-7.8
O=C(N/N=C/c1c[nH]c2ccccc12)c1cc(-c2ccc(-c3ccccc3)cc2)n[nH]1	5.0	-2.3	1.8	x	0.1	-3.7
CSc1cccc(NC(=O)CCC(=O)O)c1	-9.9	2.1	-0.2	-0.8	0.3	2.0
Cc1ccc(C2C3=C(CC(C)(C)CC3=O)Nc3n[nH]c(C)c32)cc1 (centres undefined)	6.6	-60.0*	2.3	77.3*	0.0	7.3
Fc1ccc(-c2cc3nc(-c4ccccc4)cc(N4CCOCC4)n3n2)cc1	7.0	0.0	-1.4	0.3	-0.1	5.4
O=C(NCc1cc(C(F)(F)F)ccc1Cl)c1cccc2c1C(=O)c1ccc(-c3ccc(OC(F)(F)F)cc3)cc1S2(=O)=O	3.5	x	-2.5	-42.0	0.3	0.3
COC(=O)[C@@]12CCCCN1[C@H](c1ccc(-c3ccc(C(C)=O)cc3)c(OC)c1)[C@@H]1C(=O)N(C)C(=O)[C@@H]12	-4.9	4.5	2.4	9.7	-0.2	-2.2
Cc1noc(C)c1CSCC(=O)N(C)CC(=O)Nc1ccc(Cl)c(C(F)(F)F)c1	4.0	1.3	-1.2	-1.2	-0.3	3.3
O=C1/C(=C/c2ccc(O)c(O)c2)Oc2cc(O)ccc21	-20.8	x	45.9*	49.7	0.5	-1.7
